Experimental findings from ChEMBL document CHEMBL4177552, “Synthesis and hyperpolarisation of eNOS substrates for quantification of NO production by 1H NMR spectroscopy” (Bioorg Med Chem, 2017) are described below.

Each structure is given as a SMILES string. Where a SMILES comes first, the peptide text is derived from it.

One data set concerns the target T1, Nitric oxide synthase 3 (Bos taurus) (UniProt P29473).
T1 sequence (whole entry): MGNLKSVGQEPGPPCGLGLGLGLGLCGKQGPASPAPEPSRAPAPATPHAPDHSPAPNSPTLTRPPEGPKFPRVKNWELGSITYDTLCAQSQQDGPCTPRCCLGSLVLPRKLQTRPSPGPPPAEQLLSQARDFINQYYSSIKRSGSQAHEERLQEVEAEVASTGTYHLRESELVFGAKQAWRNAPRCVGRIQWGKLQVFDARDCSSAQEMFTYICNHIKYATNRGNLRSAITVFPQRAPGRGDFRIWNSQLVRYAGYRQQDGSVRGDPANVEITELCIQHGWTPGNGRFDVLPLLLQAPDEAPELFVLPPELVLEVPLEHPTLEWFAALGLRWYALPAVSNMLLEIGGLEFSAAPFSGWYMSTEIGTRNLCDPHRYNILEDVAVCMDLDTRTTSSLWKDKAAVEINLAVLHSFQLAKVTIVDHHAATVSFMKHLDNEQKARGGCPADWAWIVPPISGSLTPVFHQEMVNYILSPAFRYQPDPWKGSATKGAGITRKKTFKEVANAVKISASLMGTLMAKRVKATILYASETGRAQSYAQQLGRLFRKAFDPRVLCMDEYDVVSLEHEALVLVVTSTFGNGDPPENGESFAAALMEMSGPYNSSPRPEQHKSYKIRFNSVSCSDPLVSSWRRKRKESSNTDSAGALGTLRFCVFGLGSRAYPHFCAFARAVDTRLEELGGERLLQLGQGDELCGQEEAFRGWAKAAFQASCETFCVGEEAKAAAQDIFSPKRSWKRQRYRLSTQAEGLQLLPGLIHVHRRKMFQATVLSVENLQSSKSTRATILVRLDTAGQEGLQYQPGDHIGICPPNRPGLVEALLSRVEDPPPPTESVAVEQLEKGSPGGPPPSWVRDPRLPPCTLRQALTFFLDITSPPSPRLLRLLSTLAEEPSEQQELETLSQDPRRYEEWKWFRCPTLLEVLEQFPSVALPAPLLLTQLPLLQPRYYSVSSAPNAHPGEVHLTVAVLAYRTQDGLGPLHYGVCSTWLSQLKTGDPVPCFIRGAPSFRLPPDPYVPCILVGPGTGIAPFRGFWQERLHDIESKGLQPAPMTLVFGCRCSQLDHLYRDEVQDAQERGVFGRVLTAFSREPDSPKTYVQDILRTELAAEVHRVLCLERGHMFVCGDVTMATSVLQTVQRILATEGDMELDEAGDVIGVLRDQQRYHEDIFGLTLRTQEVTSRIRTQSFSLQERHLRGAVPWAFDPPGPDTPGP
The data set can be described thus: Substrate activity at recombinant bovine eNOS assessed as enzyme mediated nitrite production after 40 mins by Griess reagent base LDH assay. The gist of the method: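 Run for 40 min alongside an l-arginine positive control and a negative control. Stopped with ice-cold 20 mM HEPES pH 5.5, 2 mM EDTA, 2 mM EGTA. NO-derived nitrite quantified by Griess colorimetry (nitrate/nitrite LDH method).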
On the technique in general: The Griess reaction detects nitrite, a stable product of nitric oxide.
As for `CC(NC(=O)[C@@H](N)CCCNC(=N)N)c1cccnc1` (stereo partly drawn), the Activity came to 26 µM.
On the same count and under the same terms, then `N=C(N)NCCC[C@H](N)C(=O)N[C@@H](Cc1cccnc1)C(=O)O` (HELM PEPTIDE1{R.[O=C(O)[C@H](Cc1cccnc1)N[*:1]]}$$$$V2.0), with 38 µM; and `N=C(N)NCCC[C@H](N)C(=O)NCc1cccnc1`, with 22 µM.
Still for that read-out and setting: then `CN(Cc1cccnc1)C(=O)[C@@H](N)CCCNC(=N)N`, with 23 µM; and `N=C(N)NCCC[C@H](N)C(=O)O`, with 25 µM.
On the same count and under the same terms, for `CN(Cc1ccncc1)C(=O)[C@@H](N)CCCNC(=N)N` the value was 21 µM; for `CC(=O)N[C@@H](CCCN/C(N)=N/O)C(=O)NCc1ccncc1`, 27 µM; for `N=C(N)NCCC[C@H](N)C(=O)Nc1ccncc1`, 22 µM.
With `CC(NC(=O)[C@@H](N)CCCNC(=N)N)c1ccncc1` (stereo partly drawn), the Activity came out at 20 µM.
On to `N=C(N)NCCC[C@H](N)C(=O)NCc1ccncc1`, for which the Activity is 48 µM.
For `N/C(=N\O)NCCC[C@H](N)C(=O)NCc1ccncc1`, the Activity was 26 µM.
For the molecule `N/C(=N\O)NCCCCC(=O)NCc1ccncc1`, the Activity worked out at 29 µM.

Test system in the next data set: not listed separately
Kind of data set: Drug metabolism is PBS buffer assessed as compound conversion after 3 hrs by 1H NMR spectroscopy.
For `N=C(N)NCCC[C@H](N)C(=O)Nc1ccncc1`, the degraded at 3 h turned out to be 41%.
